Columns and labels:
MCF7 = assay: Cytotoxicity against human MCF7 cells assessed as [3H]-hypoxanthine incorporation after 48 hrs; assay type: cell-based
Outline: (§1)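 Cells grown in RPMI with 10% fetal calf serum and exposed to serial compound dilutions for 48 h. Growth measured by [3H]-hypoxanthine incorporation relative to untreated control cultures. Inhibition percentages plotted versus concentration; IC50 read graphically.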

Leishmania amazonensis = assay: Antileishmanial activity against Leishmania amazonensis MHOM/BR/76/LTB-012 axenic amastigotes after 72 hrs by MTT assay; assay type: functional, organism-based; settings: MHOM/BR/76/LTB-012, 72 h
Outline: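 Axenic amastigotes kept by weekly subpassage in MAA/20 medium, 32 ± 1 °C, 5% CO2. Seeded in 96-well plates. Compounds in DMSO tested at four concentrations (50–0.05 µg/mL or 50–0.2 µg/mL, depending on compound) for 72 h. MTT added for 4 h, stopped with 2-propanol/SDS, OD read at 570 nm. % inhibition computed against untreated control; IC50 from inhibition curve. Triplicates; amphotericin B reference.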

Vero = assay: Cytotoxicity against african green monkey Vero cells assessed as [3H]-hypoxanthine incorporation after 48 hrs; assay type: cell-based; settings: Chlorocebus sabaeus; outline: as §1
[1] = Cytotoxicity against mouse peritoneal macrophages assessed as cell viability after 48 hrs by hematocytometer; assay type: cell-based; settings: Peritoneal macrophage cell

Row | Structure (SMILES) | IC50 (MCF7) [µM] | IC50 (Leishmania amazonensis) [µM] | IC50 (Vero) [µM] | IC50 [1] [µM]
1 | COc1ccc([C@@H](OC(C)=O)[C@H]2COC(=O)[C@@H]2C(=O)c2ccc3c(c2)OCO3)cc1OC [SANGUINOLIGNAN C] | 79.2 | 105 | > 226 | –
2 | OC[C@H](Cc1ccc2c(c1)OCO2)[C@H](CO)Cc1ccc2c(c1)OCO2 [DIHYDROCUBEBIN] | 89.4 | > 140 | 83.8 | –
3 | C[C@@H]1[C@H](O)[C@@H](C)/C=C/C=C/C=C/C=C/C=C/C=C/C=C/[C@H](O[C@@H]2O[C@H](C)[C@@H](O)[C@H](N)[C@@H]2O)C[C@@H]2O[C@](O)(C[C@@H](O)C[C@@H](O)[C@H](O)CC[C@@H](O)C[C@@H](O)CC(=O)O[C@H]1C)C[C@H](O)[C@H]2C(=O)O [AMPHOTERICIN B] | – | 0.11 | – | 3.6
4 | O=C(CC(CO)C(=O)c1ccc2c(c1)OCO2)c1ccc2c(c1)OCO2 (stereo not given) [JUSTIFLORINOL] | 140 | > 140 | > 281 | –
5 | CCCCC[C@H](C)OC(=O)/C=C/c1ccc(O)c(O)c1 | 10.6 | 10 | 89.8 | 16.1
6 | CCC[C@H](C)OC(=O)/C=C/c1ccc(O)c(O)c1 | 14 | 2 | 62 | 72
7 | CC(=O)O[C@H](c1ccc2c(c1)OCO2)[C@H]1C(=O)OC[C@@H]1C(=O)c1ccc2c(c1)OCO2 [SANGUINOLIGNAN D] | 17.1 | 69.7 | 82.1 | –
8 | O=C(O)/C=C/c1ccc(O)c(O)c1 [CAFFEIC ACID] | > 550 | 17.8 | > 550 | > 550
9 | O=C1OC[C@H]([C@H](O)c2ccc3c(c2)OCO3)[C@H]1C(=O)c1ccc2c(c1)OCO2 [SANGUINOLIGNAN A] | 146 | 36.7 | 109 | > 260
10 | CCCCCCC[C@H](C)OC(=O)/C=C/c1ccc(O)c(O)c1 | 3.2 | 1.8 | 31 | 12.7
11 | O=C1OC[C@H]([C@H](O)c2ccc3c(c2)OCO3)[C@H]1Cc1ccc2c(c1)OCO2 | 151 | 79.4 | 114 | –
12 | O=C1OC[C@@H]([C@H](O)c2ccc3c(c2)OCO3)[C@H]1C(=O)c1ccc2c(c1)OCO2 [SANGUINOLIGNAN B] | 250 | > 130 | > 260 | –

From ChEMBL document CHEMBL1641391, “Caffeic acid esters and lignans from Piper sanguineispicum” (J Nat Prod, 2010)
